Measured values taken from ChEMBL document CHEMBL4190236, “New arylpyrazoline-coumarins: Synthesis and anti-inflammatory activity” (Eur J Med Chem, 2017).
The source made the active and inactive calls. The calls are words filed in the database; no cut-off is given here.

Experiments:
[1] = system: Rattus norvegicus; experiment: Anti-inflammatory activity in Sprague-Dawley rat assessed as inhibition of carrageenan-induced paw edema at 10 mg/kg, po administered 30 mins prior to carrageenan challenge measured after 1 hr relative to control; assay type: functional
Outline: (§1)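 Male rats given test agent or diclofenac orally at 10 mg/kg, suspended in 0.5% Na CMC, 30 min before 0.1 mL of 1% (w/v) carrageenan injected into right hind paw. Vehicle control received 0.5% sodium CMC. Paw thickness measured at 1, 3 and 5 h. % inhibition calculated from paw oedema of treated versus control group. Table gives n = 5.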

[2] = system: Rattus norvegicus; experiment: Anti-inflammatory activity in Sprague-Dawley rat assessed as inhibition of carrageenan-induced paw edema at 10 mg/kg, po administered 30 mins prior to carrageenan challenge measured after 3 hrs relative to control; assay type: functional; outline: as §1
[3] = system: Rattus norvegicus; experiment: Anti-inflammatory activity in Sprague-Dawley rat assessed as inhibition of carrageenan-induced paw edema at 10 mg/kg, po administered 30 mins prior to carrageenan challenge measured after 5 hrs relative to control; assay type: functional; outline: as §1
[4] = target: Transcription factor p65 (Mus musculus) (UniProt Q04207); experiment: Inhibition of LPS-induced NFkB activation in mouse RAW264.7 cells assessed as reduction in nuclear translocation of p65 at 20 uM preincubated for 1 hr followed by LPS stimulation measured after 3 hrs by Western blot method; assay type: cell-based
Sequence of Transcription factor p65 (Mus musculus) (Q04207 whole entry): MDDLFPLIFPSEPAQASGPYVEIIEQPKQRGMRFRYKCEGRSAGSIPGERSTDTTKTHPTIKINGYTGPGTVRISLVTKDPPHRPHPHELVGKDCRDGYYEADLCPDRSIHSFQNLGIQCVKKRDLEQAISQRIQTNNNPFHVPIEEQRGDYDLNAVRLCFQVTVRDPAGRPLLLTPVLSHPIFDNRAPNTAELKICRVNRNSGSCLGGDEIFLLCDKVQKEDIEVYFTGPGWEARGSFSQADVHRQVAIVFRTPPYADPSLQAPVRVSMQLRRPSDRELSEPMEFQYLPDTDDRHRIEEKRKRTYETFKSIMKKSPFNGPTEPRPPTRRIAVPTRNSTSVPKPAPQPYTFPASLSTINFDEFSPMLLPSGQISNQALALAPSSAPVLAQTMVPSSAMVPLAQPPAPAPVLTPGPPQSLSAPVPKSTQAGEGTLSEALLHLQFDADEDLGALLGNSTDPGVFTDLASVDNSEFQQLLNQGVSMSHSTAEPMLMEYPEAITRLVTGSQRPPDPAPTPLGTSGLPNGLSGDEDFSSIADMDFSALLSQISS

[5] = system: RAW264.7; experiment: Anti-inflammatory activity in mouse RAW264.7 cells assessed as inhibition of LPS-induced TNFalpha release at 10 uM preincubated for 1 hr followed by LPS stimulation measured after 24 hrs by ELISA relative to control; assay type: functional
Outline: (§2)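 RAW264.7 cells (DMEM, 10% FBS, 37 °C, 5% CO2) plated at 7 × 10^4 cells/well and grown 24 h, then serum-starved 2.5 h. Exposed to 10 µM compound for 1 h, then LPS 1 µg/mL for 24 h. TNF-α or IL-6 in the medium quantified by mouse ELISA. Cytokine amount normalized to protein of viable cell pellets. Expressed as % inhibition.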

[6] = system: RAW264.7; experiment: Anti-inflammatory activity in mouse RAW264.7 cells assessed as inhibition of LPS-induced IL-6 release at 10 uM preincubated for 1 hr followed by LPS stimulation measured after 24 hrs by ELISA relative to control; assay type: functional; outline: as §2
[7] = system: RAW264.7; experiment: Anti-inflammatory activity in mouse RAW264.7 cells assessed as inhibition of LPS-induced TNFalpha release preincubated for 1 hr followed by LPS stimulation measured after 24 hrs by ELISA; assay type: functional, cell-based
Outline: (§3)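 Serum-starved (2.5 h) RAW264.7 cells were pretreated 1 h with a range of compound concentrations, then given LPS 1 µg/mL for 24 h. TNF-α or IL-6 in the medium was quantified by mouse ELISA and normalized to protein of viable cell pellets.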

[8] = system: RAW264.7; experiment: Anti-inflammatory activity in mouse RAW264.7 cells assessed as inhibition of LPS-induced IL-6 release preincubated for 1 hr followed by LPS stimulation measured after 24 hrs by ELISA; assay type: functional, cell-based; outline: as §3
[9] = system: RAW264.7; experiment: Cytotoxicity against mouse RAW264.7 cells assessed reduction in cell viability at 10 to 40 uM by MTT assay; assay type: cell-based; settings: raw264.7, 40 µM
[10] = system: RAW264.7; experiment: Anti-inflammatory activity in mouse RAW264.7 cells assessed as inhibition of LPS-induced nitric oxide production preincubated for 1 hr followed by LPS stimulation measured after 24 hrs by Griess assay; assay type: functional, cell-based
Outline: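 Griess nitrite assay. RAW264.7 cells pretreated 1 h with compound, then LPS 1 µg/mL for 24 h. Supernatant mixed 1:1 with Griess reagent, OD read at 540 nm against a NaNO2 standard curve. At least three independent experiments, each in duplicate.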

[11] = system: RAW264.7; experiment: Anti-inflammatory activity in mouse RAW264.7 cells assessed as inhibition of LPS-induced iNOS protein expression preincubated for 1 hr followed by LPS stimulation measured after 24 hrs by Western blot method; assay type: functional, cell-based
Outline: (§4)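 Cells grown 24 h, serum-starved 2.5 h, pretreated 1 h with compound, then LPS 1 µg/mL for 24 h. Lysed in RIPA on ice, run on 10% SDS-PAGE, transferred to PVDF. Probed overnight at 4 °C with primary antibody for iNOS (130 kDa) or COX-2 (72 kDa), then HRP secondary. β-actin as loading control. At least three independent experiments.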

[12] = system: RAW264.7; experiment: Anti-inflammatory activity in mouse RAW264.7 cells assessed as inhibition of LPS-induced COX2 protein expression preincubated for 1 hr followed by LPS stimulation measured after 24 hrs by Western blot method; assay type: functional, cell-based; outline: as §4
[13] = system: Rattus norvegicus; experiment: Anti-inflammatory activity in po dosed adjuvant-induced Sprague-Dawley rat arthritis model assessed as reduction in bone destruction administered once daily from day 14 to 28 post-immunization measured by H and E staining based histopathological analysis; assay type: functional, organism-based
Outline: (§5)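 Male SD rats (180–200 g), 8 per group. Arthritis induced by one intradermal injection of 0.1 mL CFA (heat-killed M. butyricum in paraffin oil, 10 mg/mL) into the right hind paw. Test agent at 45 or 90 mg/kg, aspirin 50 mg/kg, in 0.5% CMC-Na, given intragastrically once daily on days 14–28. Right ankle joints taken at day 28, fixed, EDTA-decalcified, cut at 5 µm and H&E stained.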

[14] = system: Rattus norvegicus; experiment: Anti-inflammatory activity in po dosed adjuvant-induced Sprague-Dawley rat arthritis model assessed as reduction in synovial hyperplasia administered once daily from day 14 to 28 post-immunization measured by H and E staining based histopathological analysis; assay type: functional, organism-based; outline: as §5
[15] = system: Rattus norvegicus; experiment: Anti-inflammatory activity in po dosed adjuvant-induced Sprague-Dawley rat arthritis model assessed as reduction in inflammatory cell infilteration administered once daily from day 14 to 28 post-immunization measured by H and E staining based histopathological analysis; assay type: functional, organism-based; outline: as §5
[16] = target: Mitogen-activated protein kinase kinase kinase 7 (Mus musculus) (UniProt Q62073); experiment: Inhibition of LPS-induced TAK1 phosphorylation in mouse RAW264.7 cells preincubated for 1 hr followed by LPS stimulation measured after 30 min by Western blot method
Sequence of Mitogen-activated protein kinase kinase kinase 7 (Mus musculus) (Q62073 whole entry, looked up): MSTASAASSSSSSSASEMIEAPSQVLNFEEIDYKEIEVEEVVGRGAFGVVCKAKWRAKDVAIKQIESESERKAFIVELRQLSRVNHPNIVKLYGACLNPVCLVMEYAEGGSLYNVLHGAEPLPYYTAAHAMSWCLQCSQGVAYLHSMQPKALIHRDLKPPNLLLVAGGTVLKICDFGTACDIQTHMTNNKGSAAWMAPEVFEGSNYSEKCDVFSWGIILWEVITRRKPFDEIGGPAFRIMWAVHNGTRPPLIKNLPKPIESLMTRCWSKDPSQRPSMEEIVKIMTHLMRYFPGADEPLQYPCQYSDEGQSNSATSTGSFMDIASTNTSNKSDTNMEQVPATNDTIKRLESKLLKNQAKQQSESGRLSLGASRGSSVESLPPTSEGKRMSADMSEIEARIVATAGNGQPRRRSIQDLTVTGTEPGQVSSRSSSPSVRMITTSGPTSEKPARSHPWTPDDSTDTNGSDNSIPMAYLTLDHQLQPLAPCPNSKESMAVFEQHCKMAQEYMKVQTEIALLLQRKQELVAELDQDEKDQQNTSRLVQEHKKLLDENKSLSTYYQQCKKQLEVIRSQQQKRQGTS

[17] = target: Mitogen-activated protein kinase kinase kinase 7 (Mus musculus) (UniProt Q62073); experiment: Inhibition of TAK1 in mouse RAW264.7 cells assessed as reduction in LPS-induced MAPK p38 phosphorylation preincubated for 1 hr followed by LPS stimulation measured after 30 mins by Western blot method
[18] = target: Mitogen-activated protein kinase kinase kinase 7 (Mus musculus) (UniProt Q62073); experiment: Inhibition of TAK1 in mouse RAW264.7 cells assessed as inhibition of LPS-induced NFkB activation by measuring reduction in nuclear translocation of p65 at 2.5 to 10 uM preincubated for 1 hr followed by LPS stimulation measured after 3 hrs by Western blot method
[19] = target: Mitogen-activated protein kinase kinase kinase 7 (Mus musculus) (UniProt Q62073); experiment: Inhibition of TAK1 in mouse RAW264.7 cells assessed as inhibition of LPS-induced NFkB activation by measuring reduction in nuclear translocation of p65 at 2.5 to 10 uM preincubated for 1 hr followed by LPS stimulation measured after 3 hrs by DAPI staining based immunofluorescence assay

How did the inhibition in vivo at 10 mg/kg [1] turn out when `O=C(O)Cc1ccccc1Nc1c(Cl)cccc1Cl` [DICLOFENAC] was run?
The inhibition in vivo at 10 mg/kg was 41%.

And the inhibition in vivo at 10 mg/kg [2]?
The inhibition in vivo at 10 mg/kg was 77%.

And the inhibition in vivo at 10 mg/kg [3]?
Its inhibition in vivo at 10 mg/kg is 48%.

With `Cc1ccc(-c2cc(C(F)(F)F)nn2-c2ccc(S(N)(=O)=O)cc2)cc1` [CELECOXIB] as the molecule, how does the inhibition in vivo at 10 mg/kg [1] read?
Its inhibition in vivo at 10 mg/kg is 55%.

And the inhibition in vivo at 10 mg/kg [2]?
The inhibition in vivo at 10 mg/kg was 59%.

And the inhibition in vivo at 10 mg/kg [3]?
The inhibition in vivo at 10 mg/kg was 61%.

For `Cc1ccc(S(=O)(=O)/C=C/C#N)cc1`, which inhibition [4] is on record?
Its inhibition is “Active”.

Which inhibition [5] does the source give for `O=C(CN1CCCCC1)N1N=C(c2cc3ccccc3oc2=O)CC1c1ccc(C(F)(F)F)cc1` (stereo not drawn) here?
Its inhibition is “Active”.

And the inhibition [6]?
The inhibition was “Active”.

What about the inhibition in vivo at 10 mg/kg [1] of the same molecule?
The inhibition in vivo at 10 mg/kg was 32%.

What about the inhibition in vivo at 10 mg/kg [2] of the same molecule?
The inhibition in vivo at 10 mg/kg was 41%.

And the inhibition in vivo at 10 mg/kg [3]?
Its inhibition in vivo at 10 mg/kg is 36%.

Which results are given for `COc1ccc(-c2coc3cc(OCC(=O)N4N=C(c5cc6ccccc6oc5=O)CC4c4ccc(C(F)(F)F)cc4)ccc3c2=O)cc1` (stereo not drawn)?
inhibition at 10 µM [5]: 40.4%; inhibition at 10 µM [6]: 41.2%; IC50 [7]: 16.8 µM; IC50 [8]: 14.2 µM; Activity [9]: Non-Toxic; Activity [10]: Dose-dependent effect; Activity [11]: Dose-dependent effect; Activity [12]: Dose-dependent effect; Activity [13]: Dose-dependent effect; inhibition in vivo at 10 mg/kg [1]: 49%; inhibition in vivo at 10 mg/kg [2]: 60%; inhibition in vivo at 10 mg/kg [3]: 59%; Activity [14]: Dose-dependent effect; Activity [15]: Dose-dependent effect; inhibition [16]: Dose-dependent effect; inhibition [17]: Dose-dependent effect; inhibition [18]: Active; inhibition [19]: Active

Which results are given for `CC(C)NCC(=O)N1N=C(c2cc3ccccc3oc2=O)CC1c1ccccc1C(F)(F)F` (stereo not drawn)?
inhibition in vivo at 10 mg/kg [1]: 17%; inhibition in vivo at 10 mg/kg [2]: 20%; inhibition in vivo at 10 mg/kg [3]: 13%

With `C=CCN(CC=C)CC(=O)N1N=C(c2cc3ccccc3oc2=O)CC1c1ccccc1C(F)(F)F` (stereo not drawn) as the molecule, how does the inhibition [5] read?
The inhibition was “Active”.

What about the inhibition [6] of the same molecule?
Its inhibition is “Active”.

What about the inhibition in vivo at 10 mg/kg [1] of the same molecule?
Its inhibition in vivo at 10 mg/kg is 28%.

What about the inhibition in vivo at 10 mg/kg [2] of the same molecule?
Its inhibition in vivo at 10 mg/kg is 49%.

And the inhibition in vivo at 10 mg/kg [3]?
The inhibition in vivo at 10 mg/kg was 45%.
